m5-HT2A agonist = mouse Htr2a agonists via beta-arrestin recruitment, primary screen, cell-based, luminescence; 5-hydroxytryptamine receptor 2A (Mus musculus), P35363; CHO-K1 mHTR2A beta-arrestin complementation; percent of 30 µM serotonin response; activation, % at 7.6 µM; 0.66% of 360,000 active; AID 624169, 2012;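 active = activation above a run cutoff, the mean activation of all tested compounds plus 3 SD, cut at about 14% in these data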
Target sequence (P35363 whole entry, looked up): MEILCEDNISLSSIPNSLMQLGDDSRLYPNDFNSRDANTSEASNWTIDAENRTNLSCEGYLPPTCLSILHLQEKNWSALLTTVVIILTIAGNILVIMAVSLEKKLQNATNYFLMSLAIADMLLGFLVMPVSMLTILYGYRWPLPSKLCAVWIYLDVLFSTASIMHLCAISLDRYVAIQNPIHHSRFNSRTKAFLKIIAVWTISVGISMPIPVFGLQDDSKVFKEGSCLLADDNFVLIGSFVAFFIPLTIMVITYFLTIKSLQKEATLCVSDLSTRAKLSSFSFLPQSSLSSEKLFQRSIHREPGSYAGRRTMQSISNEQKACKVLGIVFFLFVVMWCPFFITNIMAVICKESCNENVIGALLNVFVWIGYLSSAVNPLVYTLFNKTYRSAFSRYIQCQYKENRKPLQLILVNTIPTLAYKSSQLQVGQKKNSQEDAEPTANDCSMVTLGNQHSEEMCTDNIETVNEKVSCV
Calb FLC = C. albicans growth inhibition with fluconazole, primary screen, CaCi-2 strain, Alamar Blue fluorescence; growth inhibition, % (no concentration beside the values); C. albicans CaCi-2 + fluconazole, 48 h; AID 1979, 2009; 0.57% of 300,000 active;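 active = growth inhibition above about 58% in most replicates, limit read from the data, passing the limit was not always enough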;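 note: all wells also contain fluconazole at 8 µg/ml as a sub-toxic cotreatment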
MIN6 prolif = inducers of MIN6 beta-cell proliferation, primary screen, ATP luminescence, uHTS; MIN6 cells proliferation, ATPlite luminescence, 48 h; cells starved in 0.2% serum; 100% = growth in 10% serum; proliferation, % at 10 µM; 0.29% of 330,000 active;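 active = compounds whose signal lies at least 3.5 SD above the mean of all wells on their plate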
SR-BI uptake up = activators of SR-BI mediated DiI-HDL uptake, primary screen, ldlA[mSR-BI] CHO cells, DiI fluorescence; 3 h; 100 = double the neutral-control signal; AID 504775, 2011; activation, % at 12.5 µM; 0.096% of 320,000 active;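 active = mean replicate activation of at least 60% and every replicate at or above 60%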
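System: LDL receptor-deficient CHO ldlA cells overexpressing murine SR-BI | Timing: 3 h uptake period with compound, 37 °C | Medium: HEPES-buffered (25 mM, pH 7.4) F12 plus 0.5% BSA | Dosing: Single-point compound dose | Signal: Bottom-read fluorescence, 550/595 nm | Read-out: Retained DiI signal reflecting DiI-HDL uptake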
Ins promoter up = insulin promoter activators in MIN6 cells, imaging, high-content screening, mouse beta cells; MIN6 insulin promoter-GFP reporter; active compounds read high; z-score at 5 µM; 0.3% of 190,000 active;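 active = z-score above 3 at 5 µM with at least 500 cells counted in the well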
SR-BI DiI inh = inhibitors of SR-BI mediated HDL lipid uptake, primary screen, ldlA[mSR-BI] cells, fluorescence, single point. AID 488896, 2010. 0.96% of 320,000 active. inhibition, % at 12.5 µM. Scavenger receptor class B member 1 (Mus musculus), Q61009. ldlA[mSR-BI] CHO cells, DiI-HDL uptake fluorescence, 3 h;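 active = mean replicate inhibition of at least 70% and a set share of replicates each scoring 70 or more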
MOR ag counter = OPRM1 agonists via beta-arrestin recruitment, confirmation, counter-screen for mouse HTR2A agonist project, cell-based, luminescence, single concentration; AID 624380, 2012; 5.3% of 2,300 active; activation, % at 9.3 µM; shares compounds with m5-HT2A agonist; U2OS OPRM1 beta-arrestin PathHunter; DMSO 0%, DAMGO 9.3 µM 100%;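 active = mean activation above the mean of DMSO-only wells plus 3 SD, cut at about 0.5% in these data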
m5-HT2A ag conf = mouse HTR2A agonists, beta-arrestin recruitment, confirmation, cell-based, luminescence, CHO-K1 PathHunter, triplicate. shares compounds with m5-HT2A agonist. DMSO 0%, 30 µM serotonin 100%. activation, % at 7.6 µM. 19% of 2,300 active;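 active = mean activation across triplicates above the hit threshold derived in the original primary screen, cut at about 15% in these data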
Of the large screens only hits and unclear results are named; the others gave an inactive call (follow-up assays come after a bar, where shown). In the library only some 2.4% were active in any assay of this set; here they are far more common.

O=C(COc1ccccc1F)Nc1c2c(nn1-c1ccccc1)CS(=O)(=O)C2	none (no result: Ins promoter up)
CCCCC(=O)Nc1ccc(Cl)cc1F	m5-HT2A agonist 16.6 (no result: Calb FLC, MIN6 prolif, SR-BI uptake up, Ins promoter up, SR-BI DiI inh) | MOR ag counter inactive | m5-HT2A ag conf inactive
c1ccc(Oc2ncnc3ccccc23)cc1	m5-HT2A agonist 16 (no result: Calb FLC, MIN6 prolif, Ins promoter up) | MOR ag counter inactive | m5-HT2A ag conf inactive
COc1ccc(N2CCN(C(=O)COC(=O)c3ccco3)CC2)cc1	m5-HT2A agonist 15 (no result: Ins promoter up) | MOR ag counter inactive | m5-HT2A ag conf inactive
COC(=O)Cc1ccc(NC(=S)N2CCN(CCO)CC2)cc1	none (no result: Ins promoter up)
O[C@@H](c1cc(C(F)(F)F)nc2c(C(F)(F)F)cccc12)[C@H]1CCCCN1	m5-HT2A agonist 25.7 (no result: Calb FLC, Ins promoter up) | MOR ag counter 0.9 | m5-HT2A ag conf inactive
COc1ccc(OC)c(NC(=O)COc2cc(O)c3c(c2)OC(C)(C)CC3=O)c1	none (no result: Calb FLC, MIN6 prolif, SR-BI uptake up, Ins promoter up, SR-BI DiI inh)
CCOc1ccc(CN2CCN(C(=O)c3ccco3)CC2)cc1	m5-HT2A agonist 24 (no result: Ins promoter up) | MOR ag counter inactive | m5-HT2A ag conf 130
COc1ccc(CCNC(=O)COc2ccc(N(C)S(=O)(=O)c3ccc(C)cc3)cc2)cc1OC	none (no result: SR-BI uptake up, Ins promoter up, SR-BI DiI inh)
Cc1nc(SCc2nc3ccc(C(=O)c4ccccc4)cc3[nH]2)c2oc3ccccc3c2n1	none (no result: Calb FLC, Ins promoter up)
CCCCNC(=O)COC(=O)c1cc2c(C)nn(-c3ccccc3)c2s1	none
C[C@@H]1CCCCO[C@H](CN(C)S(=O)(=O)c2ccccc2)[C@@H](C)CN([C@H](C)CO)C(=O)c2cc(NC(=O)Cc3ccccc3)ccc2O1	none (no result: Calb FLC, MIN6 prolif, SR-BI uptake up, Ins promoter up, SR-BI DiI inh)
CCN1C[C@@H]2[C@@H]3C(=O)N(C)C(=O)[C@@H]3[C@](CC)(C1=O)N2C(=O)c1ccc(C(C)(C)C)cc1	none (no result: Calb FLC, Ins promoter up)
COC(=O)c1cc(OC)c(OC)cc1NC(=O)CSCc1c(C)noc1C	m5-HT2A agonist 15.8 (no result: Calb FLC, Ins promoter up) | MOR ag counter inactive | m5-HT2A ag conf inactive
CCOc1ccc(CCNC(=O)C2=C(C)C(=O)OC23CCC(C)CC3)cc1 (stereo not given)	m5-HT2A agonist 16 | MOR ag counter inactive | m5-HT2A ag conf inactive
COc1ccc(CN2CCN(C(=O)c3ccco3)CC2)cc1	m5-HT2A agonist 25 (no result: SR-BI uptake up, SR-BI DiI inh) | MOR ag counter inactive | m5-HT2A ag conf 103
COc1ccc2ccccc2c1CN1CCN(C(=O)c2ccco2)CC1	m5-HT2A agonist 17 (no result: SR-BI uptake up, Ins promoter up, SR-BI DiI inh) | MOR ag counter inactive | m5-HT2A ag conf 130
CCOC(=O)C1CCN(CC(C)(C)NS(=O)(=O)c2ccc(C)cc2)CC1	m5-HT2A agonist 20 (no result: Ins promoter up) | MOR ag counter inactive | m5-HT2A ag conf inactive
Cc1cccc(C)c1NC(=O)C1(C)CN(S(C)(=O)=O)CC(=O)N1Cc1ccc2c(c1)OCO2 (stereo not given)	none (no result: Calb FLC, MIN6 prolif, SR-BI uptake up, Ins promoter up, SR-BI DiI inh)
O=C(COC(=O)c1cc([N+](=O)[O-])ccc1N1CCOCC1)c1ccccc1Cl	none (no result: Ins promoter up)
O=C(c1ccco1)N1CCN(CC2CC3C=CC2C3)CC1 (stereo not given)	m5-HT2A agonist 21 (no result: Calb FLC) | MOR ag counter inactive | m5-HT2A ag conf 76
C1=CC2CC1CC2CN1CCN(c2ccccc2)CC1 (stereo not given)	m5-HT2A agonist 15 (no result: Ins promoter up) | MOR ag counter inactive | m5-HT2A ag conf 57
CC(NC(=O)Nc1nnc(C(F)(F)F)s1)(C(F)(F)F)C(F)(F)F	m5-HT2A agonist 16.1 | MOR ag counter inactive | m5-HT2A ag conf inactive
COc1ccc(NC(=O)C2CC3C=CC2C3)c([N+](=O)[O-])c1 (stereo not given)	m5-HT2A agonist 15 (no result: Calb FLC, MIN6 prolif, Ins promoter up) | MOR ag counter inactive | m5-HT2A ag conf inactive
CCOc1cc(NC(=S)NCC2CCCO2)c(OCC)cc1NC(=O)c1ccc(OC)cc1 (stereo not given)	none

Bioassay records (PubChem BioAssay)
